Laboratory results published in ChEMBL document CHEMBL4138240, “Structure-guided design, synthesis and evaluation of oxazolidinone-based inhibitors of norovirus 3CL protease” (Eur J Med Chem, 2018).

Columns and labels:
[1] = Inhibition of Norovirus 3CL protease using Edans-DFHLQ/GP-Dabcyl as substrate preincubated for 30 mins followed by substrate addition measured for 1 hr by FRET assay
Summary of the method: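 Protease preincubated at 37 °C for 30 min with serially diluted compound (up to 100 μM) or DMSO in assay buffer: 20 mM HEPES pH 8, 200 mM NaCl, 0.4 mM EDTA, 60% glycerol, 6 mM DTT. Substrate was then added. Fluorescence (ex 360/em 460 nm) was read for 1 h, with no-protease background subtracted. IC50 came from variable-slope dose-response fits.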

[2] = tested on: Norovirus; assay: Antiviral activity against Norovirus replicon infected in human HG23 cells assessed as inhibition of viral RNA replication after 48 hrs by qRT-PCR method; assay type: functional, organism-based
Summary of the method: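 HG23 cells carrying the NV replicon, confluent or semi-confluent, were given medium with compound (up to 100 μM) or DMSO (<0.1%) for 48 h. Total RNA was then extracted and viral genome quantified by real-time qRT-PCR. EC50 was derived from curve fitting.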

[3] = Cytotoxicity against human HG23 cells after 72 hrs by crystal violet staining-based assay; assay type: cell-based

SMILES	IC50 [1] [µM]	EC50 [2] [µM]	CC50 at 72 h [3] [µM]	EC50 ([2]; Norovirus, HG23, 48 h) [µM]
CC(C)C[C@@H](C(=O)N[C@H](C=O)C[C@@H]1CCNC1=O)N1CC(Cc2cccc(Cl)c2)OC1=O (stereo in doubt; 8B)	15.3	15.3	> 100	–
CC(C)C[C@@H](C(=O)N[C@H](C=O)C[C@@H]1CCNC1=O)N1CC(COc2cccc(Cl)c2)OC1=O (mixture of isomers)	3.8	–	> 100	8.2
CC(C)C[C@@H](C(=O)N[C@H](C=O)C[C@@H]1CCNC1=O)N1CC(Cc2cccc(Cl)c2)OC1=O (stereo in doubt; 8A)	7.3	–	–	11.5
O=C1NCC[C@H]1C[C@H](NC(=O)[C@H](CC1CCCCC1)N1CC(Cc2cccc(Cl)c2)OC1=O)C(O)S(=O)(=O)O (mixture of isomers)	15.1	–	46.1	8.1
CC(C)C[C@@H](C(=O)N[C@@H](C[C@@H]1CCNC1=O)C(O)S(=O)(=O)O)N1CC(Cc2cccc(Cl)c2)OC1=O (stereo in doubt; 12B)	13.2	17.5	> 100	–
O=C[C@H](C[C@@H]1CCNC1=O)NC(=O)[C@H](CC1CCCCC1)N1CC(Cc2cccc(Cl)c2)OC1=O (mixture of isomers)	13.5	–	55.2	6.7
CC(C)C[C@@H](C(=O)N[C@H](C=O)C[C@@H]1CCNC1=O)N1CC(COCc2cccc(Cl)c2)OC1=O (mixture of isomers)	8.1	–	> 100	14.8
CC(C)C[C@@H](C(=O)N[C@@H](C[C@@H]1CCNC1=O)C(O)S(=O)(=O)O)N1CC(Cc2cccc(Cl)c2)OC1=O (stereo in doubt; 12A)	8.2	–	–	12.3
CC(C)C[C@@H](C(=O)N[C@@H](C[C@@H]1CCNC1=O)C(O)S(=O)(=O)O)N1CC(COc2cccc(Cl)c2)OC1=O (mixture of isomers)	8.5	–	> 100	7.6
CC(C)C[C@@H](C(=O)N[C@@H](C[C@@H]1CCNC1=O)C(O)S(=O)(=O)O)N1CC(COCc2cccc(Cl)c2)OC1=O (mixture of isomers)	10.6	–	> 100	17.3
